The list is not random: actives were taken first. Their share in the collection is about 3.3%.
HTR2A ag – activates the mouse 5-HT2A serotonin receptor; AID 624169; activation, % at 7.6 µM; CHO-K1 mHTR2A beta-arrestin complementation, luminescence; percent of 30 µM serotonin response; P35363; 360,000 compounds, 0.66% hits;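 active = activation above a run cutoff, the mean activation of all tested compounds plus 3 SD, cut at about 14% in these data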;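 note: 0% = plate median of compound wells and 100% = 30 µM serotonin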
sPLA2-III inh – Blocks human group III sPLA2 activity. Q9NZ20. QFRET BODIPY PC-A2 liposome hydrolysis, fluorescence. inhibition, % at 12.2 µM. 370,000 compounds, 0.56% hits;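 active = inhibition above mean plus 3 SD of compounds lying within the high and low control bounds, cut at about 19% in these data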;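 note: 0% = median of test compound wells and 100% = no enzyme DMSO wells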
Arr AP2 block – inhibitors of human beta-arrestin and AP2 interaction | FITC-arrestin peptide / GST-AP2 beads, flow cytometry; AP2 beta2 appendage carries R879A mutation | inhibition, % at 10 µM | 340,000 compounds, 0.31% hits;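 active = inhibition above a set limit, near 3 SD of compounds lacking own fluorescence, cut at about 54% in these data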;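 note: plate controls were DMSO wells for no effect and 5 µM unlabelled arrestin peptide for full effect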
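system = GST-tagged AP2 beta2-adaptin appendage (R879A) on 4 µm glutathione beads | reagent = FITC-labelled arrestin peptide probe, 50 nM final | schedule = compound with beads 12 min RT, then probe 1 h RT | signal = HyperCyt-sampled flow cytometry, FL1 channel, ex 488/em 535 nm | read-out = percent response from loss of bead-bound FITC fluorescence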
CendR NRP1 mod – alters CendR peptide binding to human NRP-1. 360,000 compounds, 0.85% hits. FAM-RPARPAR peptide binding to NRP-1, fluorescence polarization. O14786. inhibition, % at 25 µM;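 active = inhibition or corrected inhibition above about 18%, plus a signal ratio from 0.5 to 1.5, limit read from the data, passing the limit was not always enough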
Target sequence (O14786 whole entry, looked up): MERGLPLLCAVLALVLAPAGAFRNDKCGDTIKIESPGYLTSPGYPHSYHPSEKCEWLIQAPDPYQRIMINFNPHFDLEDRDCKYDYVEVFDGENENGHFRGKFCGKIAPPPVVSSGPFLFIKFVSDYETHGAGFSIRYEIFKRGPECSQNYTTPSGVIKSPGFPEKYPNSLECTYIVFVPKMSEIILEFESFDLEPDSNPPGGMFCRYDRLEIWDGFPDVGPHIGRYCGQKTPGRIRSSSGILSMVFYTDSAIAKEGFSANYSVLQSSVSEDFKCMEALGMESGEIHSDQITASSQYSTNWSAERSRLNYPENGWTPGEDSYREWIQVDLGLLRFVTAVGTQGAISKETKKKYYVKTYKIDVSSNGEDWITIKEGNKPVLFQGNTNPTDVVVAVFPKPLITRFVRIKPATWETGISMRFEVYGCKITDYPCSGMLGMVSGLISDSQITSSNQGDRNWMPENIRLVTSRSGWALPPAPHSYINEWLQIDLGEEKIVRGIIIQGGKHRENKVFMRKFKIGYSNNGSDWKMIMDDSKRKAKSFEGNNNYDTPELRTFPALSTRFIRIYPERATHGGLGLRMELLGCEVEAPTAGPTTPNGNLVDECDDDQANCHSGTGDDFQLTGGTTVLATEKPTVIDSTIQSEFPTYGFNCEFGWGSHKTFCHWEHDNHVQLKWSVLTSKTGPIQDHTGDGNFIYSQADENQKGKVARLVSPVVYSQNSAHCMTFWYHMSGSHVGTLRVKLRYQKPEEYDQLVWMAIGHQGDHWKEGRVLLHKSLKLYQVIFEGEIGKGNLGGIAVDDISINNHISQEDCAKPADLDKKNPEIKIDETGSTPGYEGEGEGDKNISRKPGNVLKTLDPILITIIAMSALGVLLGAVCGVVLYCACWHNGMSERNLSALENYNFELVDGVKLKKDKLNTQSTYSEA
M18AAP inhibitor – blocks P. falciparum M18 aspartyl aminopeptidase | recombinant PfM18AAP, H-Glu-NHMec fluorogenic cleavage | AID 1822 | inhibition, % at 7.35 µM | 290,000 compounds, 1.2% hits;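 active = inhibition above the campaign mean inhibition over all tested compounds plus 3 SD, cut at about 28% in these data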;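 note: 0% = plate median of test compound wells and 100% = 2 mM ZnCl2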
Lipid droplet – hepatic lipid droplet formation modulation. AID 1656. inhibition, % at 6.5 µM. 240,000 compounds, 0.4% hits. AML12 mouse hepatocytes, oleate lipid droplets, BODIPY imaging;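 active = lipid droplet intensity inhibited by at least 50%, with more than 500 cells counted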
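Test system: AML12 hepatocytes (mouse); reagent: oleate loading, 100 µM; dosing: one dose, 6.5 µM compound; incubation: overnight exposure; signal: fluorescence imaging, 20x objective, two fields per well; read-out basis: % inhibition of corrected integrated BODIPY droplet signal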
Starred values were filed as active, the others as inactive; / = no result given.

SMILES	HTR2A ag	sPLA2-III inh	Arr AP2 block	CendR NRP1 mod	M18AAP inhibitor	Lipid droplet
CN1c2ccccc2C(C)(C)C12CC(c1ccc(S(=O)(=O)N3CCCCC3)cc1)=NO2 (stereo not drawn)	7	-2	-1	19*	-15	-6
COCc1cc(C)nc(SCC(=O)Oc2ccccc2)c1C#N	5	0	28	5	1	0
CCOC(=O)c1ccc(NC(=O)OC[C@@H]2CSCCS(=O)(=O)N2)cc1	/	8	/	/	/	/
CNC12CCc3cc(OC)c(OC)c(c31)-c1cc3c(cc1C2)OCO3 (stereo not drawn)	/	15	/	/	/	/
CN(c1cc2c(c3c1ccn3C)C1CCC2O1)C1CCCCC1 (stereo not drawn)	5	6	/	-3	/	/
CC1(C(=O)NS(=O)(=O)c2ccccc2)CCN1C(=O)CCc1ccccc1 (stereo not drawn)	2	-1	/	10	/	/
COCCNC(=O)c1cc(-c2ccc(-c3ccccc3)cc2)nc2ccccc12	-12	-5	5	-10	-3	-38
O=C(CCC(=O)N1CCOCC1)Nc1ccc(Cl)c(Cl)c1	-1	8	1	19	-8	2
O=C(C=Cc1cccnc1)c1ccccc1	1	14	8	10	/	/
COC(=O)c1sccc1NC(=O)c1ccccc1	-2	5	-3	-4	-2	-10
Cc1nc(N)sc1-c1csc(Nc2cccc(C(=O)O)c2)n1	0	-7	1	-90	29*	-28
Cc1ccc([N+](=O)[O-])cc1S(=O)(=O)Nc1ccc(-c2ccc(N3CCCC3)nn2)cc1	-1	-26	30	-18	/	/
Cc1c(C(=O)NCc2ccc(F)cc2)sc(=O)n1Cc1ccc(C(=O)c2ccccc2)cc1	-2	0	/	0	/	/
O=c1[nH]c2cc3c(cc2cc1CN(Cc1ccccc1)Cc1nnnn1Cc1ccco1)OCCO3	1	16	3	-111	30*	/
COC(=O)[C@]12C[C@H](CC(=O)N3CCN(C(=O)C4CC4)CC3)C(=O)N(Cc3ccc(Cl)cc3Cl)C1=C[C@H](C(C)C)O[C@@H]2C1CC1	/	-14	/	/	/	/
CSc1nc(COC(=O)NC(C)C)c(COC(=O)NC(C)C)n1Cc1ccccc1	-4	0	/	-3	/	/
O=C(Nc1ncn[nH]1)c1cc([N+](=O)[O-])ccc1Cl	-2	5	-11	9	30*	1
CN(CC(=O)Nn1cnnc1)S(=O)(=O)c1ccc(Br)cc1	-2	1	9	-4	30*	/
O=C(NNC(=S)Nc1ccc(Br)cc1Cl)c1ccncc1	-4	-7	3	-22	2	-7
CC[C@@]12C(=O)N(c3ccc(OC)cc3)C(=O)N1[C@H](c1cccc(C)c1)[C@@H]1C(=O)N(Cc3ccccc3)C(=O)[C@@H]12	-3	/	-1	35*	2	4
CCCCCCCn1c2c(c(=N)c3ccccc31)CCC2	-4	-6	15	-3	-2	-126
Cc1cc2c(c(=O)n1CCCn1ccnc1)C(c1ccco1)C(C#N)=C(N)O2 (stereo not drawn)	1	1	4	9	28*	/
Cc1cccc(NC(=S)N=Nc2c(O)n(CN3CCOCC3)c3ccccc23)c1C	3	23*	13	-15	6	-2
CC1(C(=O)NCc2ccco2)Cc2c(-c3cccc(C(F)(F)F)c3)ccnc2O1 (stereo not drawn)	-8	-2	/	-11	/	/
CCCc1nc2cc(C)c(Br)c(C)n2c1Cc1ccsc1	3	-1	/	5	/	/
SMILES	HTR2A ag	sPLA2-III inh	Arr AP2 block	CendR NRP1 mod	M18AAP inhibitor	Lipid droplet
CCOC(=O)N1CCN(C(=O)C[C@@H]2C[C@@]3(C(=O)OCC)CCCC=C3N(Cc3ccccc3)C2=O)CC1	2	-9	/	36*	/	/
O=C(C[n+]1ccccc1)N/N=C/c1ccccc1Cl	0	0	1	26*	/	/
S=c1[nH]nc(-c2ccncc2)n1/N=C/C=C/c1ccco1	2	11	-11	-30	31*	-5
COc1ccc(-n2nnnc2SCC(=O)N(C)C2CCS(=O)(=O)C2)cc1 (stereo not drawn)	0	-8	14	26*	/	/
COc1cccc(CN(CCC(C)C)S(=O)(=O)c2cc(Br)ccc2Br)c1	-2	-4	2	3	/	/
c1ccc(C(c2nnnn2Cc2ccco2)N2CCN(c3nc4ccccc4s3)CC2)cc1 (stereo not drawn)	1	-4	-1	46*	-6	-12
Cc1ccn2c(Nc3ccc4c(c3)OCO4)c(-c3ccc(O)cc3)nc2c1	-2	-3	17	9	31*	0
OC[C@H]1O[C@@H](n2cnc3c(Nc4ccccc4)ncnc32)[C@H](O)[C@@H]1O	3	2	1	-4	-1	-5
O=C(CCSc1ccccn1)c1ccccc1	3	4	5	10	55*	-11
CNC(=O)OCc1cocc1COC(=O)NC	14	9	/	0	/	/
CCCCNC(=O)c1c(CSc2ccc(Cl)cc2)noc1C(=O)NCCC	-6	-5	5	31*	/	/
CCOC(=O)c1cnc(SC2CC(=O)N(c3cccc(OC)c3)C2=O)nc1N (stereo not drawn)	5	-3	14	11	29*	/
O=C(COc1ccccc1O)N1CCN(C(=O)c2ccco2)CC1	10	-2	-4	32*	4	-3
c1ccc(-c2nnc(OCc3cccnc3)c3ccccc23)cc1	1	-9	12	-7	2	1
O=C(COC(=O)c1cc(Cl)ccc1O)NCCC1=CCCCC1	7	1	10	20*	/	/
CCCc1ccc(OCC(O)CN2CCN(c3ccccc3)CC2)cc1 (stereo not drawn)	9	1	-8	-4	-12	/
COC(=O)C[C@H]1CC[C@H]2[C@H](COc3ccc(NC(=O)c4ccccc4F)cc3C(=O)N2C)O1	/	6	/	/	/	/
COc1ccccc1C1(O)CCN(CC(=O)Nc2nc(-c3ccccc3)cs2)CC1	-3	-13	5	-2	-2	89*
COc1cccc(NC(=O)C2CSC3(C)CCC(=O)N23)c1 (stereo not drawn)	4	3	-4	-2	/	/
CCOC(=O)c1oc2c(C)c(O)ccc2c(=O)c1-c1nncn1-c1ccccc1	-1	3	3	2	-6	/
COc1ccc(Cc2[nH]n3c(=O)cc(C(C)C)nc3c2-c2ccccc2)cc1	-4	2	18	18*	-9	-32
C=CCc1cccc(/C=N/n2cnnc2)c1O	6	-5	0	16	30*	-5
NNC(=O)c1nn(-c2ccccc2)cc1O	/	/	/	/	28*	2
CCN(CCCNC(=O)C1CCC(=O)N1Cc1ccc(F)cc1)c1cccc(C)c1 (stereo not drawn)	-5	6	-5	11	6	/
